What is called inhibition is the percentage by which the read-out fell short of the control.

What all share (format): functional
Assay [1] concerns the target T1, Ornithine decarboxylase (Mus musculus) (UniProt P00860).
T1 sequence (whole entry): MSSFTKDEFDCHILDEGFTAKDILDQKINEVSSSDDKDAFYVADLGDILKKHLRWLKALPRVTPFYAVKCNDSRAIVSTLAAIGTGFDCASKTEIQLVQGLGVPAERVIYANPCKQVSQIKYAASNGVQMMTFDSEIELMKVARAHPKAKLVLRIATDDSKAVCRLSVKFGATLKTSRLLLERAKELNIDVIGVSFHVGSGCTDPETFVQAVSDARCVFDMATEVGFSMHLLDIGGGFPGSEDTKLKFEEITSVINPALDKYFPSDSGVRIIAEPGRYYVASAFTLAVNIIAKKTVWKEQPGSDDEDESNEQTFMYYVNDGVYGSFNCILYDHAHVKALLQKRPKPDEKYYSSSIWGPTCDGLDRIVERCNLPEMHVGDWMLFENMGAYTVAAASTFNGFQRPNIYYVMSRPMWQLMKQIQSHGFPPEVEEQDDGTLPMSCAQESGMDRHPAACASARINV
The assay can be described thus: Inhibition of tumor promoter (TPA) -induced mouse epidermal ornithine decarboxylase (ODC) activity at 17 nmol dose level. The procedure, abridged:
(§1)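 Retinoid applied topically to mouse skin 1 h before topical TPA (12-O-tetradecanoylphorbol 13-acetate) to induce epidermal ODC. Dorsal skin from each group of mice was pooled and ODC activity assayed in triplicate. Activity is expressed as % inhibition of TPA-induced ODC relative to TPA-only controls (mean ± SE over groups).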

Assay [2] deals with T1, Ornithine decarboxylase (Mus musculus). Briefly: Inhibition of tumor promoter (TPA) -induced mouse epidermal ornithine decarboxylase (ODC) activity at 170 nmol dose level. In outline:
as §1

The target is the same in assay [3]. The assay can be described thus: Inhibition of tumor promoter (TPA) -induced mouse epidermal ornithine decarboxylase (ODC) activity at 1.7 nmol dose level. In outline:
as §1

For the compound `CCOC(=O)c1ccc(/C=C(C)/C=C/C23OC2(C)CCCC3(C)C)cc1` (stereo unspecified), the inhibition in assay [1] stood at 71%. Still for that read-out and setting: the result for `CC1=C(/C=C/C(C)=C\C=C\c2ccccc2O)C(C)(C)CCC1` reads 0%. On the same count and under the same terms, the figure for `CCOC(=O)c1ccc(/C=C(C)/C=C/C2=C(C)CCCC2(C)C)cc1C` is 0%; for `CC1=C(/C=C/C(C)=C/C=C/c2ccccc2O)C(C)(C)CCC1` it is 25%; for `CC1=C(/C=C/C(C)=C/C=C/c2ccccc2C(=O)O)C(C)(C)CCC1` it is 7%. On to `CC1=C(/C=C/C(C)=C/c2ccc(C(=O)O)cc2)C(C)(C)CCC1`, for which the values for the inhibition in assay [1], in assay [2] and in assay [3] were 77%, 87% and 62%, respectively. Turning to `CC1=C(/C=C/C(C)=C\c2ccc(C(=O)O)cc2)C(C)(C)CCC1`, the inhibition amounted to 43% in assay [1], 64% in assay [2] and 33% in assay [3].

The values above are taken from ChEMBL document CHEMBL1121834, “Aromatic retinoic acid analogues. Synthesis and pharmacological activity” (J Med Chem, 1981).
